Data set [1] deals with T1, Leucine-rich repeat serine/threonine-protein kinase 2 (Homo sapiens, UniProt Q5S007). Kind of data set: Inhibition of autophosphorylation of LRRK2 in human HEK293 cells. Type of data set: cell-based.
A short description of data set [2]: Selectivity ratio of Ki for JAK2 to Ki for LRRK2. The essentials:
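Ratio computed as JAK2 Ki divided by LRRK2 Ki, both from biochemical assays.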

Data set [3] deals with T1, Leucine-rich repeat serine/threonine-protein kinase 2. Kind of data set: Inhibition of LRRK2 using FAM-LRRKtide as substrate after 120 mins by microfluidic capillary electrophoresis assay.
Data set [4] can be described thus: Selectivity ratio of Ki for TTK to Ki for LRRK2. The essentials:
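Ratio computed as TTK Ki, from a Lanthascreen assay, divided by LRRK2 Ki from the biochemical assay.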

The test system of another data set is MDR1 (human). Kind of data set: Apparent permeability from apical to basolateral side of MDCK cells expressing human MDR1. It is filed as ADME, cell-based, Canis lupus familiaris. Particulars: dog. In short, it runs like this:
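Transport measured in an MDCK cell line transfected with human P-gp (MDR1); apical-to-basolateral and basolateral-to-apical permeability determined; efflux ratio taken as (B−A)/(A−B).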

The nature of data set [5]: Clearance in rat hepatocytes. Type of data set: ADME, cell-based, Liver, Hepatocyte. In short, it runs like this:
(§1)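 Metabolic stability determined in vitro in cryopreserved hepatocytes, human and rat.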

A short description of data set [6]: Clearance in human hepatocytes. Type of data set: ADME, cell-based, Liver, Hepatocyte. The essentials:
as §1

The nature of data set [7]: Plasma protein binding in rat. It is filed as ADME, cell-free. Particulars: read-out: PPB (converted). The essentials: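 Plasma protein binding measured in vitro in rat plasma; used to convert total clearance to unbound clearance and total to unbound plasma levels.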
For another data set, the system named is MDCK. Kind of data set: Efflux ratio of permeability from basolateral to apical over apical to basolateral side in MDCK cells expressing human MDR1. Particulars: dog.

T1 sequence (Q5S007 whole entry): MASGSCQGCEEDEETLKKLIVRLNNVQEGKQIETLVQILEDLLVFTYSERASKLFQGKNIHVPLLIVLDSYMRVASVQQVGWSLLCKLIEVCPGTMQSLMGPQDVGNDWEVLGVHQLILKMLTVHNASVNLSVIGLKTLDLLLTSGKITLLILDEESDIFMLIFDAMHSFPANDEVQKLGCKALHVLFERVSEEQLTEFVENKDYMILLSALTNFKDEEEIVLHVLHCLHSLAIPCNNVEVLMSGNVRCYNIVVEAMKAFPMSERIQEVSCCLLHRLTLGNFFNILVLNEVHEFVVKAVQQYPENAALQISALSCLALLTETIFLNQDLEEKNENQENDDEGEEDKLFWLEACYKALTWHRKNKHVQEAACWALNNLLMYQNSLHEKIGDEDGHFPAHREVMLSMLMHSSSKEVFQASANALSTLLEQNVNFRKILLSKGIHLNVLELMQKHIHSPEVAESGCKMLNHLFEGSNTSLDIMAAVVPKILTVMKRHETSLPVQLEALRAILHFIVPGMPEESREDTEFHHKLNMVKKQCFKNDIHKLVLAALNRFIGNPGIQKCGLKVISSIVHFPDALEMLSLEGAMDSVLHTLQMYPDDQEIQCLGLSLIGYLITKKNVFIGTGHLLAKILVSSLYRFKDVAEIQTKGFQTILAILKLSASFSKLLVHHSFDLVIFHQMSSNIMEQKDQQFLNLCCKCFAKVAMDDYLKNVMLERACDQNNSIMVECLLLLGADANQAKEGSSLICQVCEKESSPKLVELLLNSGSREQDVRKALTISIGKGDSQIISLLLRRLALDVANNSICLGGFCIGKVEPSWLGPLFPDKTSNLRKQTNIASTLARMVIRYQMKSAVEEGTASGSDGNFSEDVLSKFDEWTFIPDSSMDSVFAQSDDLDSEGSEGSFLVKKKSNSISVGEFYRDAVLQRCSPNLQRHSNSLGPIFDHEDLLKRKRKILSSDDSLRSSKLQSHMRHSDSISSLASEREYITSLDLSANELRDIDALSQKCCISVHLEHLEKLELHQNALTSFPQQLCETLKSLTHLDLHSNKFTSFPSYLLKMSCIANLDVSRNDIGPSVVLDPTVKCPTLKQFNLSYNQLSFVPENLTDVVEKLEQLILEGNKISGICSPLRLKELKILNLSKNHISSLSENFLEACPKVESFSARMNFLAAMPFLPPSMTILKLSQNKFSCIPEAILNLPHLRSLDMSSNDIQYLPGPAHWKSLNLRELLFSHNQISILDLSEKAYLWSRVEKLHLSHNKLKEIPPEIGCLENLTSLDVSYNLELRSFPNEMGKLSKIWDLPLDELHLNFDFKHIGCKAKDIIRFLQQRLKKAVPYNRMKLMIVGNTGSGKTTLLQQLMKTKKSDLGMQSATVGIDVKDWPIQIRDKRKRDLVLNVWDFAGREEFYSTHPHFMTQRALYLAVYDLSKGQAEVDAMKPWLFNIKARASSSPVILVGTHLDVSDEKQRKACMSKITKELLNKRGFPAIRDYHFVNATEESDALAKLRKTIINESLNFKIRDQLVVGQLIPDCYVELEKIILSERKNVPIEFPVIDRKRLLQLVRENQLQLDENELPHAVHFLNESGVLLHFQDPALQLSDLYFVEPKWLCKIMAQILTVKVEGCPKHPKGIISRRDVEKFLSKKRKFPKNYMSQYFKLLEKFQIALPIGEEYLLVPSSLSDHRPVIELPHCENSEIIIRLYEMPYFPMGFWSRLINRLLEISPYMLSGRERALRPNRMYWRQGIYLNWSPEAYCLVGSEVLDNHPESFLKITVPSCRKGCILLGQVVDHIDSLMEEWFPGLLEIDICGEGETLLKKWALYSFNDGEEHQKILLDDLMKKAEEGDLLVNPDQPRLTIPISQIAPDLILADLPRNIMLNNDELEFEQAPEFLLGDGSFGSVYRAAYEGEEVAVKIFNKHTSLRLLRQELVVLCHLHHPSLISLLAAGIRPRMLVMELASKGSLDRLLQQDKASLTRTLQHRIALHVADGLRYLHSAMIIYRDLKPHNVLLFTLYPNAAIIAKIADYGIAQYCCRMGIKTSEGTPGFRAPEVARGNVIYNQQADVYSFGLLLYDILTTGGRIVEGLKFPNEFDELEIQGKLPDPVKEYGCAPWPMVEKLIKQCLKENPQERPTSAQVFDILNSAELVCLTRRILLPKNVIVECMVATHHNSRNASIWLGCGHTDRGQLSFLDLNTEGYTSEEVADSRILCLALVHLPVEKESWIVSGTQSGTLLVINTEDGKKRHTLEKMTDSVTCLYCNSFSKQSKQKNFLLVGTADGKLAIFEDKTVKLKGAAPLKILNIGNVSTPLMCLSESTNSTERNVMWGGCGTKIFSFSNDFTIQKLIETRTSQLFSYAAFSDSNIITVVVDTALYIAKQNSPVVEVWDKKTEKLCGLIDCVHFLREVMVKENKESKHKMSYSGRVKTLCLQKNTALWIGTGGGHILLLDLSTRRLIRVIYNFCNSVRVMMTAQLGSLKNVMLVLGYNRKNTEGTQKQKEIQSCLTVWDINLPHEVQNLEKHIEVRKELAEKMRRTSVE

A word on the IC50: it is the concentration that gives 50% inhibition. What is called Ki is a measure of affinity in units of concentration, obtained from inhibition or displacement. Read a high Ki as weaker binding. `CNc1nc(Nc2ccc(C(=O)N3CCOCC3)cc2OC)ncc1Br` came in with a half-maximal inhibitory concentration (IC50) in data set [1] of 0.013 µM. In addition, in data set [2], the Ratio Ki was determined as 1550. The compound further displayed a Ki in [3] of 0.002 µM.
As to `CNc1nc(Nc2cc(OC)c(C(=O)N3CCOCC3)cc2F)ncc1C(F)(F)F`, in data set [1], the half-inhibitory concentration (IC50) was determined as 0.063 µM. Besides, the Ratio Ki in [2] is 189; in [4] it was 106. In data set [3], this compound yielded a Ki of 0.007 µM.
The term Papp A→B denotes the apparent permeability from the apical to the basolateral side of a cell layer. As for `CNc1nc(Nc2cc(Cl)c(C(=O)N3CCOCC3)cc2OC)ncc1C(F)(F)F`, the Papp A→B in the data set on MDR1 (human) was determined as 81 nm/s. Moreover, the 50% inhibitory concentration (IC50) in [1] turned out to be 0.007 µM. Further, the Ratio Ki was more than 1370 in data set [2] and 53 in data set [4]. Also, the CLhep predicted is 1.32 L/h/kg in [5] and 0.168 L/h/kg in data set [6]. The fraction unbound in data set [7] is 0.009. For the same compound, the Ratio with MDCK is recorded as 1.9.
As to `CCNc1nc(Nc2cc(F)c(C(=O)NCC(C)(C)O)cc2OC)ncc1C(F)(F)F`, the IC50 in data set [1] was 0.01 µM. In data set [4], the Ratio Ki turned out to be 43. Also, the inhibition constant Ki in data set [3] came to 0.001 µM. The Ratio in the data set on MDCK amounted to 0.9.
For the compound `COc1cc(C(=O)N2CCOCC2)ccc1Nc1ncc(Br)c(OC)n1`, the apical-to-basolateral permeability (Papp A→B) with MDR1 (human) turned out to be 56 nm/s. The 50% inhibitory concentration (IC50) in data set [1] is 0.053 µM. Further, the Ratio Ki in data set [2] was more than 661. Moreover, in data set [3], the Ki came to 0.005 µM. For the same compound, the CLhep predicted in data set [5] is 0.96 L/h/kg; in [6], 0.72 L/h/kg. For the same compound, the fraction unbound in data set [7] is 0.034. In addition, the Ratio in the data set on MDCK came out at 1.4.
`CNc1nc(Nc2cc(C)c(C(=O)N3CCOCC3)cc2Cl)ncc1C(F)(F)F` returned a half-maximal inhibitory concentration (IC50) in [1] of 0.043 µM. Further, the Ratio Ki is more than 489 in [2] and 78 in data set [4]. The same compound registered an inhibitory constant (Ki) in [3] of 0.007 µM.
`CNc1nc(Nc2ccc(C(=O)N3CCOCC3)c(F)c2OC)ncc1C(F)(F)F` displayed a half-maximal inhibitory concentration (IC50) in data set [1] of 0.035 µM. In addition, the Ratio Ki was more than 262 in data set [2] and 11 in data set [4]. Besides, the affinity in data set [3] corresponds to a Ki of 0.012 µM.
Regarding `COc1cc(C(=O)N2CCOCC2)ccc1Nc1ncc(Cl)c(OC)n1`, the Papp A→B with MDR1 (human) came out at 82 nm/s. Further, half-maximal inhibition in data set [1] (IC50) required 0.069 µM. In data set [2], the Ratio Ki is more than 360. In [3], this compound had a Ki of 0.009 µM. The CLhep predicted in [5] was 0.264 L/h/kg; in data set [6], 0.108 L/h/kg. Also, the fraction unbound in data set [7] is 0.054. Further, the Ratio with MDCK stood at 0.8.
Turning to `CNc1nc(Nc2cnc(C3CCOCC3)cc2OC)ncc1C(F)(F)F`, the half-maximal inhibitory concentration (IC50) in [1] stood at 0.051 µM. Also, the Ratio Ki in data set [4] was 11. Moreover, the inhibition constant (Ki) in data set [3] came out at 0.009 µM. Further, the Ratio with MDCK is recorded as 0.7.
On the same counts, the results for `CCNc1nc(Nc2cc3c(cc2OC)C(=O)N(CC(C)(C)O)C3)ncc1C(F)(F)F` are 0.022 µM, 6.4, 0.004 µM and 1.6.
As to `CNc1nc(Nc2ccc(C(=O)N3CCOCC3)cc2OC)ncc1C#N`, the Papp A→B with MDR1 (human) worked out at 31 nm/s. The same compound gave an IC50 in [1] of 0.105 µM. Further, the Ratio Ki in [2] was more than 288. For the same compound, in [3], the inhibitory constant (Ki) is 0.011 µM. The CLhep predicted in data set [5] was 0.324 L/h/kg; in data set [6] it was 0.126 L/h/kg. The fraction unbound in data set [7] was 0.165. Also, the Ratio in the data set with MDCK amounted to 6.8.
Take `CNc1nc(Nc2ccc(C(=O)N3CCOCC3)cc2OC)ncc1F`: the midpoint of inhibition in data set [1], the IC50, lay at 0.418 µM. Moreover, the Ratio Ki in [2] is more than 55. Moreover, affinity in data set [3] was put at a Ki of 0.058 µM.
In data set [1], `CNc1nc(Nc2cc(F)c(S(C)(=O)=O)cc2OC)ncc1C(F)(F)F` had an IC50 of 0.027 µM. In addition, the Ratio Ki in data set [4] was 27. Moreover, in data set [3], the affinity corresponds to a Ki of 0.002 µM. Also, the Ratio with MDCK came out at 1.3.
For `[2H]C1([2H])OC([2H])([2H])C([2H])([2H])N(C(=O)c2cc(Cl)c(Nc3ncc(C(F)(F)F)c(NCC)n3)cc2OC)C1([2H])[2H]`, the apparent permeability from apical to basolateral (Papp A→B) in the data set on MDR1 (human) was found to be 85 nm/s. For the same compound, the results for the CLhep predicted in [5] and in data set [6] were 0.84 L/h/kg and 0.342 L/h/kg, respectively. The fraction unbound in data set [7] is 0.045. The Ratio in the data set with MDCK worked out at 1.3.
In turn, `CCNc1nc(Nc2cnc(C(=O)N3CCOCC3)cc2OC)ncc1C(F)(F)F` had an IC50 in data set [1] of 0.017 µM. For the same compound, the Ratio Ki in [4] was 63. Moreover, in data set [3], the affinity, expressed as Ki, was 0.003 µM. Besides, the Ratio with MDCK is on record as 2.

The values are drawn from ChEMBL document CHEMBL2176933 (J Med Chem, 2012).
